# According to ChEMBL document CHEMBL3352316, “Optimization of physicochemical properties and safety profile of novel bacterial topoisomerase type II inhibitors (NBTIs) with activity against Pseudomonas aeruginosa” (Bioorg Med Chem, 2014):
# Columns and labels:
# [1] = AUC(infinity) in neutropenic mouse at 100 mg/kg/day, ip bid of total 12 doses; type: ADME, organism-based; set-up: dose 100 mg/kg/day, time infinity, route intraperitoneal; conditions: plasma
# Summary of the method: (§1)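 CD-1 mice were made neutropenic with ip cyclophosphamide, 150 mg/kg at day −4 and 100 mg/kg at day −1, then infected in the thigh with P. aeruginosa PAO1. Dosing was ip, bid q12 from 2 h post-infection, in 5% dextrose with lactic acid pH 5.0. Groups of three mice were killed at timed intervals and cardiac-puncture plasma was analysed by LC–MS/MS.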
# [2] = Fraction unbound in human plasma by LC/MS-MS analysis; type: ADME, cell-free
# Summary of the method: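 Equilibrium dialysis: 10 µM compound was spiked into human plasma against phosphate buffer and rotated at 37 °C for 16 h. Plasma and buffer concentrations were quantified by LC/MS–MS with a C18 column and ESI MRM detection.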
# [3] = AUC(infinity) in neutropenic mouse at 200 mg/kg/day, ip bid of total 12 doses; type: ADME, organism-based; set-up: dose 200 mg/kg/day, time infinity, route intraperitoneal; conditions: plasma; summary of the method: as §1
compound,measurement,setting,value
N[C@@H](Cn1c(=O)cnc2ccc(F)cc21)[C@H]1CC[C@H](NCc2ncc3c(n2)NC(=O)CO3)CC1,AUC(0-inf),[1],14800 ng·h/mL
same,fraction unbound,[2],0.73
same,AUC(0-inf),[3],29900 ng·h/mL
